In ChEMBL document CHEMBL1123619, “Isothiourea derivatives of 6-phenyl-2,3,5,6-tetrahydroimidazo[2,1-b]thiazole with broad-spectrum anthelmintic activity” (J Med Chem, 1987):

Legend:
Assay type in all cases: functional
[1] = test system: Mus musculus; test: Nematocidal activity against Nematospiroides dubius induced necropsy in mouse, after oral administration of 25 mg/kg of the compound
How it was run: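 Seven-week-old female LACA mice infected orally with 100 N. dubius L3 larvae; single gavage dose given at day 10 of infection, groups of four mice; necropsy 4 days later; percent activity from worm burdens of treated versus untreated groups.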

[2] = test system: Ovis aries; test: Antihelmethic activity expressed as the percentage of worms eliminated in the feces in sheep large bowel at peroral dose of 15 mg/kg against Oesophagostomum columbianum.; details: route oral
How it was run: (§1)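 Sheep given a single dose, oral or subcutaneous. Total daily feces collected for 4 days after treatment and examined for expelled worms. Necropsy at day 7 after dosing; lungs, liver and gastrointestinal tract removed and remaining worms identified. Activity calculated by comparing worms passed in feces with those remaining at autopsy. Single animals per test unless otherwise indicated.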

[3] = test system: Ovis aries; test: Antihelmethic activity expressed as the percentage of worms eliminated in the feces in sheep large bowel at peroral dose of 15 mg/kg against Lungworm Dictyocaulus filaria.; details: route oral; how it was run: as §1
[4] = test system: Ovis aries; test: Antihelmethic activity expressed as the percentage of worms eliminated in the feces in sheep small intestine at subcuteneous dose of 30 mg/kg against Cooperia curticei; how it was run: as §1
[5] = test system: Ovis aries; test: Antihelmethic activity expressed as the percentage of worms eliminated in the feces in sheep small intestine at peroral dose of 15 mg/kg against Trichostrongylus axei; details: route oral; how it was run: as §1
[6] = test system: Ovis aries; test: Antihelmethic activity expressed as the percentage of worms eliminated in the feces in sheep small intestine at peroral dose of 15 mg/kg against Bunostomum trigonocephalum.; details: route oral; how it was run: as §1
[7] = test system: Ovis aries; test: Antihelmethic activity expressed as the percentage of worms eliminated in the feces in sheep abomasum at peroral dose of 30 mg/kg against Trichostrongylus axei; details: route oral; how it was run: as §1
[8] = test system: Ovis aries; test: Antihelmethic activity expressed as the percentage of worms eliminated in the feces in sheep small intestine at peroral dose of 30 mg/kg against Nematodirus species; details: route oral; how it was run: as §1
[9] = test system: Fasciola hepatica; test: Anthelmintic activity against adult liver fluke (Fasciola hepatica) in sheep following 30 mg/kg p.o.; details: route oral
How it was run: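 Sheep dosed with a single oral dose. Fecal fluke egg output monitored after treatment. Animals necropsied only if the fecal egg count fell. Postmortem Fasciola hepatica burdens compared with untreated control sheep (mean of 10 controls). Single animals per test unless otherwise indicated, with group size given in parentheses. I denotes no effect on fecal fluke egg output.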

[10] = organism: Ovis aries; test: Antihelmethic activity expressed as the percentage of worms eliminated in the feces in sheep species.
How it was run: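 Sheep; total daily faeces collected for 4 days after treatment and searched for expelled worms; necropsy 7 days post-dose with lungs, liver and GI tract examined and worms identified; activity from worms passed in faeces versus worms remaining in host at autopsy.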

[11] = test system: Ovis aries; test: Antihelmethic activity expressed as the percentage of worms eliminated in the feces in sheep abomasum at subcuteneous dose of 30 mg/kg against Trichostrongylus axei; how it was run: as §1
[12] = test system: Ovis aries; test: Antihelmethic activity expressed as the percentage of worms eliminated in the feces in sheep small intestine at peroral dose of 15 mg/kg against Nematodirus species; details: route oral; how it was run: as §1
[13] = test system: Ovis aries; test: Antihelmethic activity expressed as the percentage of worms eliminated in the feces in sheep small intestine at peroral dose of 15 mg/kg against Cooperia curticei; details: route oral; how it was run: as §1
[14] = test system: Mus musculus; test: Nematocidal activity against Nematospiroides dubius induced necropsy in mouse, after oral administration of 12.5 mg/kg of the compound
How it was run: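 Female LACA mice (7 weeks) infected orally with 100 N. dubius L3 larvae; single oral dose as solution in PEG 400 on infection day 10, four mice per group; necropsied 4 days later; percent activity by comparing treated and untreated worm burdens.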

`CS/C(=N\c1cccc(C2CN3CCSC3=N2)c1)Nc1ccc(C#N)cc1` (centres undefined) was tested. Which Activity [1] did it give?
The Activity was 68%.

What about the Activity [2] of the same molecule?
Its Activity is 100%.

And the Activity [3]?
Its Activity is 100%.

And the Activity [4]?
The Activity was 91%.

And the Activity [5]?
Its Activity is 100%.

And the Activity [6]?
Its Activity is 100%.

What about the Activity [7] of the same molecule?
Its Activity is 100%.

What about the Activity [8] of the same molecule?
The Activity was 73%.

And the Activity [9]?
The Activity was 97%.

And the Activity [10]?
Its Activity is 95%.

And the Activity [11]?
The Activity was 100%.

What about the Activity [12] of the same molecule?
Its Activity is 100%.

What about the Activity [13] of the same molecule?
Its Activity is 99%.

And the Activity [14]?
Its Activity is 28%.
